From ChEMBL document CHEMBL1125574, “Structure and DNA binding activity of analogues of 1,5-bis(4-amidinophenoxy)pentane (pentamidine)” (J Med Chem, 1992)

Columns and labels:
Nucleic Acid [1] = assay: DNA binding property estimated by measuring denaturation temperature on GC to poly (dGC)-poly(dGC), normalized to ethidium bromide
Calf thymus DNA = assay: Denaturation temperature change on binding to calf thymus DNA; type: functional
Summary of the method: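 Calf thymus DNA at an initial absorbance of 0.3 A259 was heated at 18 °C/h, recording absorbance at 259 nm at 0.2 °C intervals. The melting midpoint was set from graphically selected start and end temperatures. ΔTm was taken against the DNA-alone Tm from the same experiment, as the mean of at least two determinations with standard errors.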

Nucleic Acid [2] = assay: Denaturation temperature change on binding on GC to poly(dGC)-poly(dGC); type: functional
Summary of the method: (§1)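 Synthetic homopolymer, poly(dA)·poly(dT) or poly(dG-dC)·poly(dG-dC), at an initial absorbance of 0.15 A259. Samples were heated at 18 °C/h while absorbance at 259 nm was logged every 0.2 °C. Tm was taken as the curve midpoint between graphically chosen start and end temperatures. ΔTm is relative to the free polymer's Tm in the same run, averaged over at least two determinations with standard errors.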

Nucleic Acid [3] = assay: Denaturation temperature change on binding to AT to poly (dA)-poly(dT); type: functional
Summary of the method: as §1

Nucleic Acid [4] = assay: DNA binding activity as denaturation temperatures on AT to poly (dA)-poly(dT) normalized to ethidium bromide; type: functional

SMILES | ΔTm (Nucleic Acid [1]) | ΔTm (Calf thymus DNA) | ΔTm (Nucleic Acid [2]) | ΔTm (Nucleic Acid [3]) | ΔTm (Nucleic Acid [4])
N=C(N)c1ccc(NCCCCCCNc2ccc(C(=N)N)cc2N)c(N)c1 | 0.7 | 8.3 | 3.6 | 15 | 1.5
N=C(N)c1ccc(NCCCNc2ccc(C(=N)N)cc2)cc1 | 0.6 | 11.6 | 3 | 25.7 | 2.6
N=C(N)c1ccc(OCCCOc2ccc(C(=N)N)cc2)cc1 | 0.8 | 14.7 | 4.5 | 32 | 3.2
N=C(N)c1ccc(NCCCCCNc2ccc(C(=N)N)cc2[N+](=O)[O-])c([N+](=O)[O-])c1 | 1.2 | 12.7 | 6.2 | 22.1 | 2.2
N=C(N)c1cccc(OCCCOc2cccc(C(=N)N)c2)c1 | 0.6 | 7.6 | 3 | 8.5 | 0.9
N=C(N)c1ccc(NCCCCCNc2ccc(C(=N)N)cc2N)c(N)c1 | 0.6 | 11 | 3.3 | 20.9 | 2.1
COc1cc(C(=N)N)ccc1OCCCCCOc1ccc(C(=N)N)cc1OC | 0.5 | 12 | 2.7 | 27.2 | 2.7
N=C(N)c1ccc(NCCNc2ccc(C(=N)N)cc2N)c(N)c1 | 0.6 | 9.8 | 3 | 16.8 | 1.7
N=C(N)c1ccc(NCCCNc2ccc(C(=N)N)cc2N)c(N)c1 | 0.9 | 12.4 | 4.8 | 25.6 | 2.6
N=C(N)c1cccc(OCCCCOc2cccc(C(=N)N)c2)c1 | 0.5 | 8.1 | 2.6 | 15.2 | 1.5
N=C(N)c1ccc(OCCCCCOc2ccc(C(=N)N)cc2N)c(N)c1 | 0.6 | 10.8 | 3.2 | 20.7 | 2.1
N=C(N)c1ccc(OCCCCCCOc2ccc(C(=N)N)cc2)cc1 | 0.5 | 9.1 | 2.8 | 19 | 1.9
N=C(N)c1ccc(OCCCOc2ccc(C(=N)N)cc2N)c(N)c1 | 1 | 13.6 | 5.2 | 32.2 | 3.3
N=C(N)c1ccc(NCCCNc2ccc(C(=N)N)cc2[N+](=O)[O-])c([N+](=O)[O-])c1 | 0.9 | 12.4 | 5 | 26.6 | 2.7
N=C(N)c1ccc(OCCOc2ccc(C(=N)N)cc2[N+](=O)[O-])c([N+](=O)[O-])c1 | 0.4 | 5.6 | 1.9 | 10.3 | 1
CC[n+]1c(-c2ccccc2)c2cc(N)ccc2c2ccc(N)cc21 | 1 | 12.4 | 9.9 | 12.4 | 1
Cn1cc(NC(=O)c2cc(NC(=O)c3cc(NC=O)cn3C)cn2C)cc1C(=O)NCCC(=N)N | 0.4 | 11.5 | 1.9 | 30.5 | 3.1
N=C(N)c1ccc(NCCCCNc2ccc(C(=N)N)cc2)cc1 | 0.5 | 10.3 | 2.8 | 18.7 | 1.9
N=C(N)c1ccc(OCCCCOc2ccc(C(=N)N)cc2N)c(N)c1 | 0.7 | 9.6 | 3.7 | 19.4 | 2

SMILES | ΔTm (Nucleic Acid [1]) | ΔTm (Calf thymus DNA) | ΔTm (Nucleic Acid [2]) | ΔTm (Nucleic Acid [3]) | ΔTm (Nucleic Acid [4])
N=C(N)c1ccc(OCCOc2ccc(C(=N)N)cc2N)c(N)c1 | 0.6 | 8.8 | 3 | 16.4 | 1.7
N=C(N)c1ccc(OCCCCOc2ccc(C(=N)N)cc2Cl)c(Cl)c1 | 0.8 | 8.9 | 4.2 | 20.3 | 2.1
N=C(N)c1cccc(OCCCCCCOc2cccc(C(=N)N)c2)c1 | 0.5 | 7.3 | 2.5 | 8.1 | 0.8
N=C(N)c1ccc(OCCCCOc2ccc(C(=N)N)cc2[N+](=O)[O-])c([N+](=O)[O-])c1 | 0.7 | 9.6 | 3.5 | 14.7 | 1.5
N=C(N)c1ccc(NCCCCCCNc2ccc(C(=N)N)cc2)cc1 | 0.5 | 9.1 | 2.9 | 12.9 | 1.3
N=C(N)c1ccc(OCCCCCOc2ccc(C(=N)N)cc2[N+](=O)[O-])c([N+](=O)[O-])c1 | 0.6 | 9.7 | 3.2 | 21.6 | 2.2
N=C(N)c1ccc(NCCCCNc2ccc(C(=N)N)cc2N)c(N)c1 | 0.9 | 10.5 | 4.6 | 13.2 | 1.3
N=C(N)c1ccc(OCCCCCCOc2ccc(C(=N)N)cc2N)c(N)c1 | 0.5 | 9.5 | 2.8 | 18.4 | 1.9
COc1cc(C(=N)N)ccc1OCCCCOc1ccc(C(=N)N)cc1OC | 0.2 | 10.2 | 1.1 | 22.9 | 2.3
COc1cc(C(=N)N)ccc1OCCCOc1ccc(C(=N)N)cc1OC | 0.6 | 16.3 | 3.4 | 38 | 3.8
N=C(N)c1cccc(OCCCCCOc2cccc(C(=N)N)c2)c1 | 0.4 | 7.6 | 2.2 | 7.6 | 0.8
Cn1cc(NC(=O)c2cc(NC(=O)CNC(=N)N)cn2C)cc1C(=O)NCCC(=N)N | 0.2 | 19 | 1.1 | 46.6 | 4.7
N=C(N)c1ccc(NCCCCCNc2ccc(C(=N)N)cc2)cc1 | 0.8 | 11.3 | 4.4 | 20.7 | 2.1
N=C(N)c1ccc(OCCCCCOc2ccc(C(=N)N)cc2Cl)c(Cl)c1 | 0.9 | 10.5 | 4.6 | 24.3 | 2.5
N=C(N)c1ccc(OCCCCOc2ccc(C(=N)N)cc2)cc1 | 0.6 | 8.3 | 3.1 | 17.9 | 1.8
N=C(N)c1ccc(-c2cc3ccc(C(=N)N)cc3[nH]2)cc1 | 1.3 | 21.5 | 6.9 | 42 | 4.2
N=C(N)c1ccc(OCCCCCOc2ccc(C(=N)N)cc2)cc1 | 0.6 | 10.7 | 3.2 | 22.9 | 2.3
N=C(N)c1ccc(OCCOc2ccc(C(=N)N)cc2)cc1 | 0.2 | 5.4 | 1.3 | 7.5 | 0.8
